Measured values of several laboratories.
Lines come from different studies, so protocols differ.
Target: Serine/threonine-protein kinase LATS1 (LATS1, Homo sapiens, UniProt O95835)
Sequence (O95835 1-1130, as in one of the studies): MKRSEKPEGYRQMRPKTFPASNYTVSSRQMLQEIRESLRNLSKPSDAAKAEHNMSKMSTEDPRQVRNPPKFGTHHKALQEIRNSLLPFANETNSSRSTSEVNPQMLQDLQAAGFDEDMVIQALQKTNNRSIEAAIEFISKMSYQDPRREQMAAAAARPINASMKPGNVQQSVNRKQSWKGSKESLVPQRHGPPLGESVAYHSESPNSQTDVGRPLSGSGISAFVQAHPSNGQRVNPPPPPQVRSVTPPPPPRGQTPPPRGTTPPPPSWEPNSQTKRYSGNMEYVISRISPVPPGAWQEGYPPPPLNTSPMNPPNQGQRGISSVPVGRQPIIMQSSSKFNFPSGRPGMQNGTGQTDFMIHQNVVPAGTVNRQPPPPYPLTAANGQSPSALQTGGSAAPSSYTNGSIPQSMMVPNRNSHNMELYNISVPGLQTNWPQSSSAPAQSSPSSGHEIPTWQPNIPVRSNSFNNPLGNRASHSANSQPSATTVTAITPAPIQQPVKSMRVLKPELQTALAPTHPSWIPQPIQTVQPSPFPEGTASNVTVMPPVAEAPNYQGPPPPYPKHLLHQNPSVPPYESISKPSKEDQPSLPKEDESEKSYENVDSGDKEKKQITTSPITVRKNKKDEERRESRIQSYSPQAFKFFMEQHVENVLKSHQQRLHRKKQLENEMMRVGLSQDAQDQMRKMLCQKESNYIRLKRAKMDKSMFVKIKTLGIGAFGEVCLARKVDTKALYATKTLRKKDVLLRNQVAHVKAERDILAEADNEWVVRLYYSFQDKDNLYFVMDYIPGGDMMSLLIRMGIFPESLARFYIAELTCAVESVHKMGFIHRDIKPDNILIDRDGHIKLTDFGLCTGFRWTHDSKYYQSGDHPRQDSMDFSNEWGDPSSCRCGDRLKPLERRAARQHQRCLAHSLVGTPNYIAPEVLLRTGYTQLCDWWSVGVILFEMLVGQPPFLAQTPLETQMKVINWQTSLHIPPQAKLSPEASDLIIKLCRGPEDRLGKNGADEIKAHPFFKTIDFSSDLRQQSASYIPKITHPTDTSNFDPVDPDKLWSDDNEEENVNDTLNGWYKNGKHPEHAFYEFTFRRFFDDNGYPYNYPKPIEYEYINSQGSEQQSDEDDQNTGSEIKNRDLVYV

Structure (SMILES) | effect on | action | technique | concentration | measurement | result
CC1CCCN1c1nccc(-c2cnn3ncccc23)n1 (stereo not shown) | binding |  |  | 1 µM | remaining binding | 100%
COc1cc(-c2cc(-c3ccc(N4CCNCC4)cc3)cnc2C)cc(OC)c1OC | enzyme activity | inhibitor |  | 1 µM | inhibition | 7%
CC(C)(O)[C@H]1CC[C@H](Nc2ccc3ncc(-c4cccc(C(F)(F)F)c4)n3n2)CC1 | enzyme activity | inhibitor |  | 1 µM | remaining activity | 96.1%
COc1cccc2c(NCc3ccccc3)nc(-n3c(N)nc4ccccc43)nc12 | target engagement in cells | inhibitor | chemoproteomics | 20 mM | inhibition | -30.5%
Nc1ncnc2occ(-c3ccc(NC(=O)Nc4cc(C(F)(F)F)ccc4F)cc3)c12 | cell-free assay | inhibitor |  | 20 µM | remaining signal | 33%
CN1CCN(c2cnc3c(C4CCN(C(=O)c5ccc(OC(F)(F)F)cc5N)CC4)ncnc3c2)CC1 | cell-free assay |  | competition with immobilised ligand | 1 µM | remaining binding | 81%
O=C(Nc1cnn(-c2csc(C(=O)NC3COC3)c2)c1)Nc1ccccc1Cl | enzyme activity | inhibitor |  | 5 µM | remaining activity | 106%
Cc1ccc(C(=O)Nc2ccc(CN3CCN(C)CC3)c(C(F)(F)F)c2)cc1C#Cc1cnc2cccnn12 | enzyme activity | inhibitor |  | 23.5 nM | remaining activity | 93%
CC(=O)N1CCC(c2ccc(C(=O)NC(=N)N)cc2C(F)(F)F)CC1 | cell-free assay |  | competition with immobilised ligand | 1 µM | remaining binding | 72%
CCCCNc1ncc2c(-c3ccc(F)cc3)nn(C[C@H]3CC[C@H](N)CC3)c2n1 | target engagement in cells | inhibitor | chemoproteomics | 20 mM | inhibition | 7.3%
O=C(NC[C@@H]1[C@H]2CN(C(=O)OCc3cc(C(F)(F)F)cc(C(F)(F)F)c3)C[C@@H]12)c1ccc2[nH]nnc2c1 | cell-free assay |  | competition with immobilised ligand | 1 µM | remaining binding | 96%
Cc1sc(C(=O)NC2COC2)cc1-n1cc(NC(=O)Nc2c(F)cccc2Cl)cn1 | enzyme activity | inhibitor |  | 10 µM | remaining activity | 97.2%
Cn1cnc(Br)c1C1=CN(c2ncnc3[nH]cnc23)CCS1 | enzyme activity | inhibitor | radiometric | 50 nM | inhibition | 51.5%
